Laboratory results: ChEMBL document CHEMBL2390866, “Novel pyrimidoazepine analogs as serotonin 5-HT(2A) and 5-HT(2C) receptor ligands for the treatment of obesity” (Eur J Med Chem, 2013)
Activity calls are given as the source filed them. The calls are words filed in the database; no cut-off is given here.

What was measured:
[1] = target: T1, Alpha-2A adrenergic receptor (Homo sapiens, UniProt P08913); test: Binding affinity to adrenergic alpha2A receptor (unknown origin)
T1 sequence (P08913 whole entry): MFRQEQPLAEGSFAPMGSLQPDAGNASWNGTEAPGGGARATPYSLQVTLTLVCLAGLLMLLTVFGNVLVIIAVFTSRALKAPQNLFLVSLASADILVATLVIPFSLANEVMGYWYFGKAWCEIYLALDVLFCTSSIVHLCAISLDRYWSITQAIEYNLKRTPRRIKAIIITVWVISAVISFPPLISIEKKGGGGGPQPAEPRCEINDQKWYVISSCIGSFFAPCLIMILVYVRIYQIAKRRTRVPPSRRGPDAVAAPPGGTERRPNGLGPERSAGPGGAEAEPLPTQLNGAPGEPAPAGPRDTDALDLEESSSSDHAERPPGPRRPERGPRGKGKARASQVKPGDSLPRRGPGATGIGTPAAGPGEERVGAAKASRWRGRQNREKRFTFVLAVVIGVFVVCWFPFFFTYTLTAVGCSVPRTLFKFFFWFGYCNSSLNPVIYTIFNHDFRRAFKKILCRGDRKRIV

[2] = Plasma concentration in Sprague-Dawley rat at 10 mg/kg, po measured at 2 hrs; assay type: ADME, organism-based; design: dose 10 mg/kg, route oral
Procedure, shortened: (§1)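 Rats fasted 12 h, then dosed orally by gavage or by bolus tail-vein injection at 2 ml/kg. Compound given as a 5 mg/ml solution in N-methyl-2-pyrrolidone/Tween 80/water (1:2:7). Samples taken at various times (n = 5) and stored at −70 °C. Plasma deproteinized with acetonitrile containing carbamazepine internal standard, then quantified by LC-MS/MS.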

[3] = AUClast in Sprague-Dawley rat at 10 mg/kg, iv; assay type: ADME, organism-based; design: time 0 - last, dose 10 mg/kg, route intravenous; conditions: plasma
[4] = system: Mus musculus; test: Antiobesity activity in B6.V/J ob/ob mouse assessed as change in spleen weight at 25 mg/kg, po bid measured after 14 days (reference value: 0.097 +/- 0.052 g); assay type: functional
[5] = system: Mus musculus; test: Antiobesity activity in B6.V/J ob/ob mouse assessed as change in thymus weight at 50 mg/kg, po bid measured after 14 days (reference value: 0.029 +/- 0.006 g); assay type: functional
[6] = Drug uptake in Sprague-Dawley rat brain at 10 mg/kg, iv measured at 2 hrs; assay type: ADME, organism-based; design: dose 10 mg/kg, route intravenous; conditions: read-out: Drug uptake; procedure, shortened: as §1
[7] = target: T2, Alpha-1A adrenergic receptor (Homo sapiens, UniProt P35348); test: Binding affinity to adrenergic alpha1A receptor (unknown origin)
T2 sequence (P35348 whole entry): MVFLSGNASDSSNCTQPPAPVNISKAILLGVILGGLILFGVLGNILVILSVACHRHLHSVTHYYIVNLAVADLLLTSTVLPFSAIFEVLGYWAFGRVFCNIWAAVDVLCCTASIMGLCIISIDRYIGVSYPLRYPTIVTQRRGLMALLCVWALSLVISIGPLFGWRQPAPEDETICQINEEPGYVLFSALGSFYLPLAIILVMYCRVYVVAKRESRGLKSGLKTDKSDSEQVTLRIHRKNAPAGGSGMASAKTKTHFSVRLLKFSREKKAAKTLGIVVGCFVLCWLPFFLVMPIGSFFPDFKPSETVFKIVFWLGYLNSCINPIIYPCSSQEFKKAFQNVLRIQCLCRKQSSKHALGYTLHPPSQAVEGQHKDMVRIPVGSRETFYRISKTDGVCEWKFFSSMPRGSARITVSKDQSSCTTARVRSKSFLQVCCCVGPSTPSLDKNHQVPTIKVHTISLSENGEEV

[8] = target: 5-hydroxytryptamine receptor 6 (Homo sapiens, UniProt P50406); test: Displacement of [3H]-LSD from human recombinant 5HT-6 receptor expressed in CHOK1 cell membranes after 60 mins; design: species or system CHO-K1
Sequence of 5-hydroxytryptamine receptor 6 (P50406 whole entry): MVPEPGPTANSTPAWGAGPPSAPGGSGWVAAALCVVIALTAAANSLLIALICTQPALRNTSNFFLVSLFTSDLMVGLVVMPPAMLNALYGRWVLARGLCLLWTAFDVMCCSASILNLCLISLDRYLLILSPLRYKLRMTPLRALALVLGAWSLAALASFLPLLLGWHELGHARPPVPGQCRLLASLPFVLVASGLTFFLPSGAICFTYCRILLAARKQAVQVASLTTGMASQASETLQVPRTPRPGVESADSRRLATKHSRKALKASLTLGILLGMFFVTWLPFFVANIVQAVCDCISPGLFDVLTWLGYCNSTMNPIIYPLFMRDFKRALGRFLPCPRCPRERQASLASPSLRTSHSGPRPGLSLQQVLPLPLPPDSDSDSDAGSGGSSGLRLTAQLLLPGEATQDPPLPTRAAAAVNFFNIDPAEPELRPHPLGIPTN
Procedure, shortened: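 CHO-K1 membranes expressing human 5-HT6 incubated with 1 nM [3H]LSD for 60 min at 27 °C in 50 mM Tris-HCl pH 7.4 containing 4 mM CaCl2 and 0.1% ascorbic acid. Terminated by filtration on glass-fiber filters presoaked in 0.5% PEI. Methiothepin defined nonspecific binding.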

[9] = system: Mus musculus; test: Antiobesity activity in B6.V/J ob/ob mouse assessed as inhibition of food intake at 12.5 mg/kg, ip measured up to 6 hrs relative to vehicle-treated control; assay type: functional; conditions: route intraperitoneal
Procedure, shortened: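 Male mice were acclimated 1 week at 23 ± 3 °C and 50 ± 20% humidity, then fasted 24 h. They were dosed once intraperitoneally with vehicle or compound: 50 mg/kg in C57BL/6, or 12.5, 25 or 50 mg/kg in B6.V-Lep^ob/J. Food intake was measured at 2, 6 and 12 h versus vehicle control.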

[10] = target: D(3) dopamine receptor (Homo sapiens, UniProt P35462); test: Displacement of [3H]-methylspiperone from dopamine D3 receptor (unknown origin) after 30 mins
Sequence of D(3) dopamine receptor (P35462 whole entry): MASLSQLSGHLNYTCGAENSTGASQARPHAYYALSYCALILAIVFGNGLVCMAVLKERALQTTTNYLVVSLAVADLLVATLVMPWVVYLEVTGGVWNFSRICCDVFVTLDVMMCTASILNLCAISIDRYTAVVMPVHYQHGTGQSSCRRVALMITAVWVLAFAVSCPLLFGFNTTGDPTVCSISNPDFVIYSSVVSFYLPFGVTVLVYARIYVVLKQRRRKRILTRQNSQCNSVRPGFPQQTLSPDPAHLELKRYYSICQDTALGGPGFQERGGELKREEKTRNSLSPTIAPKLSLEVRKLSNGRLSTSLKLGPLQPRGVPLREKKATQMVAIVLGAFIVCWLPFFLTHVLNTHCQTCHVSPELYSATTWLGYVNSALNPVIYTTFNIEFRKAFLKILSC
Procedure, shortened: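 Receptor membranes incubated at 27 °C, 60 min for D2L and 30 min for D3, with [3H]methylspiperone (0.2 nM for D2L, 0.25 nM for D3) and test compound at a range of concentrations. Buffer was 50 mM Tris-HCl pH 7.4, 10 mM MgCl2, 1 mM EDTA, 120 mM NaCl. Nonspecific binding defined with haloperidol (D2) or GR103691 (D3). IC50 obtained by nonlinear regression.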

[11] = organism: Homo sapiens; test: Selectivity ratio of IC50 for human recombinant 5HT-2B receptor to IC50 for human recombinant 5HT-2C receptor
[12] = AUC (0 to infinity) in Sprague-Dawley rat at 10 mg/kg, po; assay type: ADME, organism-based; design: time infinity, dose 10 mg/kg, route oral; conditions: plasma
[13] = system: Mus musculus; test: Antiobesity activity in B6.V/J ob/ob mouse assessed as change in lung weight at 50 mg/kg, po bid measured after 14 days (reference value: 0.143 +/- 0.013 g); assay type: functional
[14] = Plasma concentration in Sprague-Dawley rat at 10 mg/kg, po measured at 8 hrs; assay type: ADME, organism-based; design: dose 10 mg/kg, route oral; procedure, shortened: as §1
[15] = system: Mus musculus; test: Antiobesity activity in B6.V/J ob/ob mouse assessed as inhibition of body weight gain at 25 mg/kg, po bid measured after 14 days relative to vehicle-treated control; assay type: functional; conditions: 336 h
[16] = Apparent volume of distribution at steady state in Sprague-Dawley rat at 10 mg/kg, iv; assay type: ADME, organism-based; design: dose 10 mg/kg, route intravenous; conditions: in vivo, read-out: Vdss(app); procedure, shortened: as §1
[17] = system: Mus musculus; test: Antiobesity activity in B6.V/J ob/ob mouse assessed as change in brain weight at 50 mg/kg, po bid measured after 14 days (reference value: 0.340 +/- 0.017 g); assay type: functional
[18] = system: Mus musculus; test: Antiobesity activity in B6.V/J ob/ob mouse assessed as change in kidney weight at 50 mg/kg, po bid measured after 14 days (reference value: 0.339 +/- 0.009 g); assay type: functional
[19] = system: Mus musculus; test: Antiobesity activity in B6.V/J ob/ob mouse assessed as reduction of body weight gain at 50 mg/kg, po qd measured after 14 days; assay type: functional, organism-based; design: dose 50 mg/kg
Procedure, shortened: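 Male ob/ob mice (B6.V-Lep^ob/J) received oral doses once daily for 14 days, with vehicle control. Food intake and body weight gain were followed.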

[20] = system: Mus musculus; test: Antiobesity activity in B6.V/J ob/ob mouse assessed as change in spleen weight at 50 mg/kg, po bid measured after 14 days (reference value: 0.097 +/- 0.052 g); assay type: functional
[21] = AUClast in Sprague-Dawley rat at 10 mg/kg, po; assay type: ADME, organism-based; design: time 0 - last, dose 10 mg/kg, route oral; conditions: plasma

Molecule `Cl.Clc1cccc(Nc2nc(Cc3ccccc3)nc3c2CCNCC3)c1` has an IC50 [1] of over 10000 nM, a concentration at 2 h [2] of 50 ng/mL and an AUC(0-t) [3] of 1730 ng·h/mL. The Activity [4] was 0.111 g, the Activity [5] was 0.04 g and the concentration at 2 h [6] was 1480 ng/mL. For the same molecule, the IC50 [7] was over 10000 nM, the IC50 [8] was 21.8 nM and the inhibition in vivo at 12.5 mg/kg [9] was 71%. For the same molecule, the IC50 [10] was 807 nM, the Ratio IC50 [11] was 8.1 and the AUC(0-inf) [12] was 1050 ng·h/mL. For the same molecule, the Activity [13] was 0.14 g, the concentration at 8 h [14] was 30 ng/mL and the inhibition in vivo at 25 mg/kg [15] was 32.7%. It also gave a Vd [16] of 17 L/kg, an Activity [17] of 0.36 g and an Activity [18] of 0.35 g. For the same molecule, the Activity [19] was “inactive”, the Activity [20] was 0.075 g and the AUC(0-t) [21] was 375 ng·h/mL.
